IC50 data for 13 molecules are collected here from ChEMBL document CHEMBL3870325 (Bioorg Med Chem, 2017).

SMILES strings stand for the structures.

Assay [1] addresses Receptor tyrosine-protein kinase erbB-2 (Homo sapiens, UniProt P04626). Nature of the assay: Inhibition of HER2 (unknown origin) assessed as remaining ATP level measured after 15 mins by luminescence analysis. Put shortly: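 Kinase run as a contracted HTRF assay. Compounds in 3-fold dilution in 2.5% DMSO/kinase buffer, mixed with kinase and substrate, preincubated 15 min at RT. ATP added to start, reaction 30 min at RT. Stopped with Streptavidin-XL665 plus europium-cryptate TK antibody (1:100). Excitation 320 nm, 665/615 nm emission ratio. IC50 from inhibition curves, results from 2 assays.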

Assay [2] has as its target T1, Protein deacetylase HDAC6 (Homo sapiens, UniProt Q9UBN7).
T1 sequence (Q9UBN7 whole entry): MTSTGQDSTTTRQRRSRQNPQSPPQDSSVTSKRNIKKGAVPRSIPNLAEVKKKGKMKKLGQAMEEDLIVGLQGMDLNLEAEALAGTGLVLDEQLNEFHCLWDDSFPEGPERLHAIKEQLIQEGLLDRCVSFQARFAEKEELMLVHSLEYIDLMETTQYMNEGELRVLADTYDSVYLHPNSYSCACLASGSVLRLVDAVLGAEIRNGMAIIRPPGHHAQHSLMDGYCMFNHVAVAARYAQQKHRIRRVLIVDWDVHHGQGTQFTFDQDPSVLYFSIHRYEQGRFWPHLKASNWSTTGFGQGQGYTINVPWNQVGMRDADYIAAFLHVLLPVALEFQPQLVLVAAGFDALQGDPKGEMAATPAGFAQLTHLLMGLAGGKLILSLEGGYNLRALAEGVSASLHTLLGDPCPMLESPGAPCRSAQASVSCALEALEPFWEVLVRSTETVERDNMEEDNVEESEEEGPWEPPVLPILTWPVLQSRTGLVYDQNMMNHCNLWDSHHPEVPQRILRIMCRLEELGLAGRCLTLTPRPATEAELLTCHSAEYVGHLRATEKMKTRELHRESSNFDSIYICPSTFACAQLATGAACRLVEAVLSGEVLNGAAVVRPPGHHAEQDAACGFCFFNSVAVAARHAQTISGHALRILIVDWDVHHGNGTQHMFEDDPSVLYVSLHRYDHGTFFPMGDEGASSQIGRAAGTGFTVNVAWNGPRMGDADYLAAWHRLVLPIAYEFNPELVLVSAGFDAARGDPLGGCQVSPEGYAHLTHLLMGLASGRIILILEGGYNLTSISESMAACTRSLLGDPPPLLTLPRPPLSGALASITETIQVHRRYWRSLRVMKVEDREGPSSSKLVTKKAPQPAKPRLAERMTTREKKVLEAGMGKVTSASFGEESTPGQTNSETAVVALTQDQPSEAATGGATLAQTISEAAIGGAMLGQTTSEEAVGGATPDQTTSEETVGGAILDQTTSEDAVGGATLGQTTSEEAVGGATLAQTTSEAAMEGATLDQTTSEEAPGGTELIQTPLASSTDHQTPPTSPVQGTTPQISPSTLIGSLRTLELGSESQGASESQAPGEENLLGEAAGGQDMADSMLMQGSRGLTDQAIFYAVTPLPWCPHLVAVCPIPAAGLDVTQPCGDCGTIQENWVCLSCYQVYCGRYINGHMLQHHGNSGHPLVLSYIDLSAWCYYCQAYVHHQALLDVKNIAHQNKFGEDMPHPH
Nature of the assay: Inhibition of HDAC6 (unknown origin) using acetylated peptide substrate preincubated for 15 mins followed by substrate addition measured after 60 mins by fluorescence analysis.

The target of assay [3] is Epidermal growth factor receptor (Homo sapiens, UniProt P00533).
In the next assay the target is Histone deacetylase 1 (Homo sapiens, UniProt Q13547). Nature of the assay: Inhibition of HDAC1 (unknown origin) using acetylated peptide substrate preincubated for 15 mins followed by substrate addition measured after 60 mins by fluorescence analysis.
Assay [4] can be described thus: cells. The class given is functional, cell-based. The following applies: Homo sapiens, A549, 48 h.
Assay [5] is described as follows: cells. Format: functional, cell-based. As to conditions: Homo sapiens, BT-474, 48 h.
Assay [6] can be described thus: cells. As to conditions: Homo sapiens, A-431, 48 h.
Assay [7] can be described thus: cells. As to conditions: Homo sapiens, NCI-H1975, 48 h.
The nature of assay [8]: cells. The following applies: Homo sapiens, SK-BR-3, 48 h.

Sequence of Epidermal growth factor receptor (P00533 whole entry): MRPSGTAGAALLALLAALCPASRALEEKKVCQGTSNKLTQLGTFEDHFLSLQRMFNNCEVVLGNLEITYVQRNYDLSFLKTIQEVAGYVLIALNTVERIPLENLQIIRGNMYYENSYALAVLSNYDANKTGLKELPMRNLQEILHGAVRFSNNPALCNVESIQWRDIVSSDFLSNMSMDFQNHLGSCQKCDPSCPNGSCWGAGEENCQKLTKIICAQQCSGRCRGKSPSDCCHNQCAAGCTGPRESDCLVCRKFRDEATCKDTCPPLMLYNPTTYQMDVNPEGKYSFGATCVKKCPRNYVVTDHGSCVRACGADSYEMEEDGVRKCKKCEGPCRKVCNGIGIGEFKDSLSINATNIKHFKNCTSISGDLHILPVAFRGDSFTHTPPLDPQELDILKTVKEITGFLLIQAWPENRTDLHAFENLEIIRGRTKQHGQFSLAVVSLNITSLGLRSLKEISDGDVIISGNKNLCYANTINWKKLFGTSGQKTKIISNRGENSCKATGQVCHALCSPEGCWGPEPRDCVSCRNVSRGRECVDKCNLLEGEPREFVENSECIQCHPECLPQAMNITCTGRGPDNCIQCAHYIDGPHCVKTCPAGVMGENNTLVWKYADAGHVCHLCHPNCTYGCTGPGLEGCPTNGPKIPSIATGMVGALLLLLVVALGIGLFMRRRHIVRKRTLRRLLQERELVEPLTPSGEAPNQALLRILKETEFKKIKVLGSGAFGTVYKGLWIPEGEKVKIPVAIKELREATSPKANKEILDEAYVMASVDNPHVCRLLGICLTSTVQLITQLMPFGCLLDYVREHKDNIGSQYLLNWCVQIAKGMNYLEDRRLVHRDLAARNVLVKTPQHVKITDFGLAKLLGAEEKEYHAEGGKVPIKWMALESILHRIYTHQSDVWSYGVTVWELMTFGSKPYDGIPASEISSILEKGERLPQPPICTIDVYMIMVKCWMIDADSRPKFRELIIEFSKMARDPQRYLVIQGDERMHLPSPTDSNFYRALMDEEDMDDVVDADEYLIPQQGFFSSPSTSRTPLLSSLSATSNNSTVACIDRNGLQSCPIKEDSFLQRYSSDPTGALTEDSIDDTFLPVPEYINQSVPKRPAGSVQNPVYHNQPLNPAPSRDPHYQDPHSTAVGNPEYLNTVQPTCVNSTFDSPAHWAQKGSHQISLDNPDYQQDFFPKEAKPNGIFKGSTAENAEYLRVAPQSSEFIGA
Sequence of Receptor tyrosine-protein kinase erbB-2 (P04626 whole entry): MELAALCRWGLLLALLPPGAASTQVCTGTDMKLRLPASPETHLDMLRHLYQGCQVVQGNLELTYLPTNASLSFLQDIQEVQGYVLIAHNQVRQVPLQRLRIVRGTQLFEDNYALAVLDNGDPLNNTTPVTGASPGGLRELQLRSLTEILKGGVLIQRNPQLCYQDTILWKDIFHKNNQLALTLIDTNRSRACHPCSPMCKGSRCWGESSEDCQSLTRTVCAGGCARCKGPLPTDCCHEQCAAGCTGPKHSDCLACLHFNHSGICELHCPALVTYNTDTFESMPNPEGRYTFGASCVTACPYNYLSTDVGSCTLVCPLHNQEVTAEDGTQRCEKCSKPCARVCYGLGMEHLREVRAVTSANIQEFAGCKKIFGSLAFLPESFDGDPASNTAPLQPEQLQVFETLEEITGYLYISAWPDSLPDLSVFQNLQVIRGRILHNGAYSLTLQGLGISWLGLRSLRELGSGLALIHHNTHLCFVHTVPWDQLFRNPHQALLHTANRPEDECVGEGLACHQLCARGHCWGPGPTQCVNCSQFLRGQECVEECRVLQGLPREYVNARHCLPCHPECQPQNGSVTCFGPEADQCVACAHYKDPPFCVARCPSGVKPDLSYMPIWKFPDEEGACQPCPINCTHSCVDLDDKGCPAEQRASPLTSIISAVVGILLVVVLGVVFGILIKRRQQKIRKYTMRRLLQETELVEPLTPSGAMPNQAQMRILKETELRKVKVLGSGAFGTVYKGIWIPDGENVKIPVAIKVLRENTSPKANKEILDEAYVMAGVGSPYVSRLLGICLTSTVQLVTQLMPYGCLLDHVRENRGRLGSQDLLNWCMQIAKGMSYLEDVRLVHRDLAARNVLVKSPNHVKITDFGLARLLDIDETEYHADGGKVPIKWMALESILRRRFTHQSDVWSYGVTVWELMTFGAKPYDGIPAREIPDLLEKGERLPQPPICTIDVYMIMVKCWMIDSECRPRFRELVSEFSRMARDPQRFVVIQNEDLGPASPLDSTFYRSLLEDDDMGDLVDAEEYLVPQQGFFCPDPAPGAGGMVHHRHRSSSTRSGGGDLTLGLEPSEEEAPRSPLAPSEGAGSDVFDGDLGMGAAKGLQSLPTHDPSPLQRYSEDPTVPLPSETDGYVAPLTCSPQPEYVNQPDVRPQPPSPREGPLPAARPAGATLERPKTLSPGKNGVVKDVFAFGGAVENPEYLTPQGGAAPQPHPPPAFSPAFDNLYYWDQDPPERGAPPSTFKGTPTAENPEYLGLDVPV
Sequence of Histone deacetylase 1 (Q13547 whole entry): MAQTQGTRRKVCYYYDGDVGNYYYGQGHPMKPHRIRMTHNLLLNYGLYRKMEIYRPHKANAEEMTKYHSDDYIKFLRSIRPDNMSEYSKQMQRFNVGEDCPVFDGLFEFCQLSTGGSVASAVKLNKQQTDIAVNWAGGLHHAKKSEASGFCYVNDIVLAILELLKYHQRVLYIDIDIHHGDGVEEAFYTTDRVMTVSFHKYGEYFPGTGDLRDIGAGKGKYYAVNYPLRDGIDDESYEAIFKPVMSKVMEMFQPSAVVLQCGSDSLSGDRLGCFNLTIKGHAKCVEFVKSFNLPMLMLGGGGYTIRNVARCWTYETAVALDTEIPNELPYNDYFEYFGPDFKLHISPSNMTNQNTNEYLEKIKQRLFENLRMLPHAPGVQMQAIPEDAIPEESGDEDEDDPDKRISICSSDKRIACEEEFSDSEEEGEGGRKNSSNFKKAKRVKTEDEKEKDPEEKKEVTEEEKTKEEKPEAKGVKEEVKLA

Consider `O=C(CCCCCn1cc(-c2ccc3ncnc(Nc4ccc(F)c(Cl)c4)c3c2)nn1)NO`, for which the IC50 in [1] was 166 nM; in assay [2] it was 9.5 nM; in [3] it was 0.65 nM; at Histone deacetylase 1, 7 nM; in the assay “cells [4]” it was > 50000 nM; in the assay “cells [5]” it was 26000 nM.

As to `O=C(CCCCCn1cc(-c2ccc3ncnc(Nc4cccc(Cl)c4F)c3c2)nn1)NO`, the IC50 was 386 nM in [1]; 4.1 nM in [2]; 0.27 nM in assay [3]; 1.4 nM against Histone deacetylase 1; > 50000 nM in the assay “cells [4]”; > 50000 nM in the assay “cells [5]”.

As for `COc1cc(Nc2ncnc3ccc(-c4cn(CCCCCC(=O)NO)nn4)cc23)ccc1Oc1ccccc1`, the IC50 in [1] was > 1000 nM; in assay [2] it was 18.5 nM; in assay [3] it was 5.8 nM; against Histone deacetylase 1, 26.6 nM; in “cells [4]”, 43400 nM; in “cells [5]” it was 23600 nM.

With `COc1cc(Nc2ncnc3ccc(-c4cn(CCCCCCC(=O)NO)nn4)cc23)ccc1Oc1ccccc1`, the 50% inhibitory concentration (IC50) was > 1000 nM in [1]; 16 nM in assay [2]; 11.6 nM in assay [3]; 12.8 nM at Histone deacetylase 1; 13500 nM in the assay “cells [4]”; 4950 nM in “cells [5]”.

As to `O=C(CCCCCCn1cc(-c2ccc3ncnc(Nc4ccc(OCc5nccs5)c(Cl)c4)c3c2)nn1)NO`, the IC50 in assay [1] was 707 nM; in assay [2], 13.6 nM; in assay [3], 3.6 nM; against Histone deacetylase 1, 5.6 nM; in “cells [4]”, 8790 nM; in the assay “cells [5]”, 2880 nM.

Turning to `Cc1ccc(Oc2ccc(Nc3ncnc4ccc(-c5cn(CCCCCC(=O)NO)nn5)cc34)cc2C)cn1`, the IC50 in assay [1] was > 1000 nM; in [2], 12.9 nM; in assay [3] it was 6.4 nM; at Histone deacetylase 1, 6.9 nM; in the assay “cells [4]”, 8460 nM; in “cells [5]”, 14600 nM.

In the case of `CS(=O)(=O)CCNCc1ccc(-c2ccc3ncnc(Nc4ccc(OCc5cccc(F)c5)c(Cl)c4)c3c2)o1` [LAPATINIB], the IC50 in “cells [6]” was 150 nM; in the assay “cells [7]”, 7250 nM; in the assay “cells [8]”, 60 nM; in the assay “cells [4]” it was 510 to 1740 nM; in “cells [5]” it was 100 nM.

Take `O=C(CCCCCn1cc(-c2ccc3ncnc(Nc4ccc(OCc5nccs5)c(Cl)c4)c3c2)nn1)NO`: the IC50 was 537 nM in assay [1]; 14.3 nM in assay [2]; 6.9 nM in assay [3]; 7.2 nM at Histone deacetylase 1; 9960 nM in “cells [4]”; 20600 nM in “cells [5]”.

Take `O=C(CCCCCCC(=O)Nc1ccccc1)NO` [VORINOSTAT]: the IC50 in “cells [6]” is 2290 nM.

On to `Cc1ccc(Oc2ccc(Nc3ncnc4ccc(-c5cn(CCCCCCC(=O)NO)nn5)cc34)cc2C)cn1`, for which the IC50 in assay [1] is > 1000 nM; in [2], 13.8 nM; in assay [3], 10 nM; on Histone deacetylase 1 it was 5.2 nM; in “cells [4]”, 16500 nM; in the assay “cells [5]” it was 4410 nM.

As for `O=C(CCCCCn1cc(-c2ccc3ncnc(Nc4ccc(OCc5cccc(F)c5)c(Cl)c4)c3c2)nn1)NO`, the IC50 in assay [1] is 193 nM; in assay [2] it was 94.2 nM; in assay [3], 1.9 nM; against Histone deacetylase 1, 38.6 nM; in “cells [4]”, > 50000 nM; in “cells [5]”, 2200 nM.

Regarding `O=C(CCCCCCn1cc(-c2ccc3ncnc(Nc4ccc(OCc5cccc(F)c5)c(Cl)c4)c3c2)nn1)NO`, the IC50 in assay [1] was determined as 16.4 nM; in assay [2], 19.5 nM; in assay [3], 4.2 nM; on Histone deacetylase 1 it was 8.3 nM; in the assay “cells [4]” it was 3680 nM; in “cells [5]”, 2240 nM.

On to `O=C(CCCCCCn1cc(-c2ccc3ncnc(Nc4ccc(F)c(Cl)c4)c3c2)nn1)NO`, for which the IC50 was determined as 1950 nM in “cells [6]”; 8760 nM in “cells [7]”; 177 nM in assay [1]; 8.4 nM in assay [2]; 0.69 nM in [3]; 1270 nM in “cells [8]”. For the same molecule, the values for the IC50 on Histone deacetylase 1, in the assay “cells [4]” and in “cells [5]” were 2.6 nM, 510 nM and 3630 nM, respectively.

By IC50 is commonly meant the concentration that inhibits the measured activity by half.
